High-throughput results: PubChem BioAssay, several laboratories
Compounds with a hit are over-represented: about 5.4% of the library has one in this group of screens.
Cav32 inh: blocks human Cav3.2 T-type calcium channel. O95180. Cav3.2-expressing cells, Fluo-4 calcium fluorescence FDSS; hits give low values. B-score at 10 µM. hit rate 4% among 100,000;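 active = single-dose well whose peak fluorescence ratio is a statistical outlier from its plate by either plate-standardised score or position-corrected B-score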
hDAT+cocaine: modulates human dopamine transporter uptake under cocaine; B-score at 10 µM; LLC-PK1 hDAT cells, [14C]-dopamine uptake with cocaine IC80; actives deviate in either direction; hit rate 1.3% among 110,000;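 active = Z score or B-score, a plate-position-corrected score, falls beyond the plate's 99.7% confidence bounds, in either direction; inactive = both scores lie inside the 99.7% bounds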;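 note: scored against the spread of the other compound wells on the same plate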
EphB4 antag: EphB4-ephrin-B2 interaction antagonism. P54760. EphB4 LBD / TNYL-RAW-Alexa532 peptide, fluorescence polarization. inhibition, % at 7 µM. hit rate 0.15% among 97,000. AID 720;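 active = inhibition above the screen-wide mean inhibition plus 3 SD, cut at about 15% in these data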;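 note: 0% = DMSO wells and 100% = excess unlabeled TNYL-RAW peptide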
Rev-RRE block: inhibitors of HIV-1 Rev-RRE RNA interaction; Rev peptide-RRE RNA binding, FRET; P05866; inhibition, % at 8 µM; AID 704; hit rate 0.79% among 97,000;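 active = inhibition above the screen-wide mean plus 3 SD, cut at about 35% in these data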;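 note: 0% = median DMSO wells and 100% = median Neomycin B control wells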
Target sequence (P05866 whole entry, looked up): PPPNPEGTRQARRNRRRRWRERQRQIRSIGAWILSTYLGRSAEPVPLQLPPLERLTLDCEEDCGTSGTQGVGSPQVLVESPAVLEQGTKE
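System: Cy5-labelled duplex RRE RNA binding fluorescein-labelled HIV Rev peptide; Signal: fluorescein-to-Cy5 FRET, 480 nm excitation; Also added: labelled Rev peptide; Compound: one concentration, 8 µM nominal; Buffer or medium: HEPES pH 7.5 salt buffer with EDTA; Read-out: % inhibition of FRET ratio versus controls; Schedule: 5 min preincubation and 15 min binding, 25 °C.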
Active calls of the source: *; [ ] = another dose, or the depositor's remark.

Cc1ccccc1N=C1NC(=O)CC(c2ccccc2)S1 (stereo unspecified) was read as Cav32 inh -2.8, hDAT+cocaine 0.35, EphB4 antag -1 and Rev-RRE block 4.
Screening COc1ccc(N2CCN(C(=O)COc3ccc4ccccc4c3)CC2)cc1 returned Cav32 inh -0.14, hDAT+cocaine 0.13, EphB4 antag 0 and Rev-RRE block -2.
Screening CCOc1ccc(C(C)=O)cc1COc1ccc(-n2cnnn2)cc1 returned Cav32 inh -0.67 and hDAT+cocaine 1.6.
Screening Cc1cc(NC(=O)C(C)Oc2ccc(Cl)cc2Cl)n(-c2ccccc2)n1 (stereo unspecified) returned Cav32 inh -3.5*, hDAT+cocaine -0.52, EphB4 antag -3 and Rev-RRE block 2.
`CCOC(=O)c1cnn(-c2ccccc2)c1-n1cccc1C(=O)C(=O)Nc1ccc(F)cc1` gave Cav32 inh -4.3*, hDAT+cocaine 0.24, EphB4 antag -5 and Rev-RRE block 0.
Cc1nc(N2CCC(C)CC2)c2nnn(Cc3ccccc3)c2n1 was read as Cav32 inh -1.2, hDAT+cocaine 3.1*, EphB4 antag -4 and Rev-RRE block 2.
Screening CC(=O)Nc1ccc(NC(=O)CN2CCN(c3cccc(C(F)(F)F)c3)CC2)cc1 returned Cav32 inh 0.92, hDAT+cocaine -0.19, EphB4 antag 2 and Rev-RRE block 13.
`Clc1cccc(Cl)c1COn1nnc2ccccc21` gave Cav32 inh -2.9, hDAT+cocaine -1.1, EphB4 antag 3 and Rev-RRE block 4.
`CC1CN=C(N(Cc2ccccc2)C(=O)Nc2ccccc2)S1` (stereo unspecified) gave Cav32 inh -8.4*, hDAT+cocaine -0.66, EphB4 antag 6 and Rev-RRE block 4.
`Cc1ccc(C(=O)CC2(O)C(=O)N(Cc3ccccc3Cl)c3ccccc32)o1` (stereo unspecified) gave Cav32 inh -5.6*, hDAT+cocaine -2.1, EphB4 antag -5 and Rev-RRE block 6.
For O=C(OCC(=O)N1CCN(C(=O)c2ccco2)CC1)c1cn(-c2ccccc2)nc1-c1ccccc1 the results were Cav32 inh -2.5, hDAT+cocaine 4.4*, EphB4 antag -7 and Rev-RRE block 0.
O=C(COc1ccc(S(=O)(=O)N2CCCCC2)cc1)NCc1cccnc1 was read as Cav32 inh -0.5, hDAT+cocaine -0.025, EphB4 antag 4 and Rev-RRE block 8.
Cc1ccc(C(=O)CC2(O)C(=O)N(CCc3ccccc3)c3ccc(Br)cc32)o1 (stereo unspecified) was read as Cav32 inh -7.1*, hDAT+cocaine 0.0018, EphB4 antag 10 and Rev-RRE block 14.
For COc1cc(OC)c(NC(=O)CCc2ccccc2)cc1Cl the results were Cav32 inh -2.3, hDAT+cocaine -0.55, EphB4 antag -8 and Rev-RRE block 9.
CC(C)CCn1c(Cl)nc2c1c(=O)n(C)c(=O)n2C was read as Cav32 inh -1.8, hDAT+cocaine -0.95, EphB4 antag 4 and Rev-RRE block 10.
Screening Cc1ccc([N+](=O)[O-])cc1NC(=O)CCSc1ccc(Cl)cc1 returned Cav32 inh -3.4, hDAT+cocaine 0.043, EphB4 antag 6 and Rev-RRE block 7.
`Cn1c(C(=O)N2CCCC(C(=O)NCCc3ccccc3)C2)cc2sccc21` (stereo unspecified) gave Cav32 inh 0.14, hDAT+cocaine -0.94, EphB4 antag 4 and Rev-RRE block 5.
`Cc1coc(C)c1C(=O)CC1(O)C(=O)N(Cc2ccccc2)c2ccccc21` (stereo unspecified) gave Cav32 inh -4.6*, hDAT+cocaine 0.49, EphB4 antag 8 and Rev-RRE block 12.
`COc1cccc(Nc2nc(-c3sc(N)nc3C)cs2)c1` gave Cav32 inh 1, hDAT+cocaine 2.2*, EphB4 antag 8 and Rev-RRE block 4.
`CCN(CC)S(=O)(=O)c1ccc(-c2nnc(SCc3nnc(-c4ccc(C)cc4)o3)o2)cc1` gave Cav32 inh 0.63, hDAT+cocaine 0.19, EphB4 antag -7 and Rev-RRE block 8.
Cc1nn(C)cc1/C=N/NC(=O)C(C)(C)Oc1ccc(Cl)cc1 was read as Cav32 inh 0.8, hDAT+cocaine 0.38, EphB4 antag 3 and Rev-RRE block 4.
Screening Cc1cc(C)cc(OCC(=O)OCC(=O)c2c(N)n(C)c(=O)n(C)c2=O)c1 returned Cav32 inh -0.21, hDAT+cocaine 0.48, EphB4 antag 1 and Rev-RRE block 15.
For COc1cccc(OC)c1C(=O)NC(=S)N1CCN(c2ccc(C(F)(F)F)cc2[N+](=O)[O-])CC1 the results were Cav32 inh -5.5*, hDAT+cocaine 1.3, EphB4 antag -4 and Rev-RRE block -2.
Screening COc1cc(CCN2C(=O)N[C@@H](CCc3ccccc3)C(C(C)=O)=C2C)cc(OC)c1OC returned Cav32 inh 1.1 and hDAT+cocaine 0.73.
Screening CC(NC(=O)Nc1cccc([N+](=O)[O-])c1)(C(F)(F)F)C(F)(F)F returned Cav32 inh -4.9*, hDAT+cocaine -3*, EphB4 antag 2 and Rev-RRE block 14.
Screening O=C(N1CCN(c2ccccc2)CC1)C12CC3CC(CC(C3)C1)C2 returned Cav32 inh -1.6, hDAT+cocaine -0.55, EphB4 antag 7 and Rev-RRE block 11.
Screening COc1ccc(OC)c(S(=O)(=O)N(C)CC(=O)N2CCN(c3cccc(Cl)c3)CC2)c1 returned Cav32 inh -6.8*, hDAT+cocaine 0.19, EphB4 antag -2 and Rev-RRE block 2.
`CC(=O)CC1(O)C(=O)N(Cc2ccccc2)c2ccccc21` (stereo unspecified) gave Cav32 inh 0.58, hDAT+cocaine 0.15, EphB4 antag 8 and Rev-RRE block 10.
Screening O=C(NC(Cc1ccccc1)c1nc2ccccc2[nH]1)C1CC(=O)N(c2ccc3c(c2)OCCO3)C1 (stereo unspecified) returned Cav32 inh -0.91, hDAT+cocaine -0.22, EphB4 antag 15* and Rev-RRE block 0.
`CCn1c(COc2ccc(C)cc2)nnc1SCc1ccc(C#N)cc1` gave Cav32 inh -1.1, hDAT+cocaine 3*, EphB4 antag 5 and Rev-RRE block 10.
For O=C(Nc1nnc(-c2ccccc2Cl)o1)c1ccc(S(=O)(=O)N2CCCCCC2)cc1 the results were Cav32 inh -7.1*, hDAT+cocaine 0.018, EphB4 antag 4 and Rev-RRE block 12.
`CC(C)CCn1c(Oc2ccccc2Cl)nc2c1c(=O)n(C)c(=O)n2C` gave Cav32 inh -4.9*, hDAT+cocaine -0.057, EphB4 antag 4 and Rev-RRE block 1.
CC(=O)Nc1ccc(Sc2ncccc2C(=O)Nc2ccc(F)cc2)cn1 was read as Cav32 inh 1.1, hDAT+cocaine -0.93, EphB4 antag -4 and Rev-RRE block 2.
`Cc1cc(C)nc(SCc2nnc(SCC(=O)Nc3nccs3)n2Cc2ccco2)n1` gave Cav32 inh -0.38, hDAT+cocaine 2.2, EphB4 antag 1 and Rev-RRE block 8.
`c1ccc(Cn2c(CNc3nc4ccccc4n3CCN3CCCCC3)nc3ccccc32)cc1` gave Cav32 inh -3.8*, hDAT+cocaine -0.075, EphB4 antag 1 and Rev-RRE block 6.
